MT1-MMP act inh: blockers of MT1-MMP proenzyme processing, primary screen, HT1080 RFP-PRO-GFP cells, GFP/RFP fluorescence. Matrix metalloproteinase-14 (Homo sapiens), P50281. GFP/RFP ratio fluorescence, overnight; percent of plate control window, DMSO zero. GFP/RFP ratio change, % at 20 µM. 0.061% of 360,000 active;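 active means GFP/RFP ratio change of at least 30% with cell ATP level not reduced by more than half and red fluorescence within 50% of control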
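Assay system: HT1080 RFP-PRO-GFP cells | Dosing: 20 µM single dose, 1% DMSO | Incubation: Cells overnight before dosing, compound overnight, 37 °C, 5% CO2 | Evaluation: GFP/RFP fluorescence ratio | Control set: DMSO-only wells and HT1080 RFP-L50D-GFP cell wells as references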
MPTP block: mitochondrial permeability transition pore inhibitors, primary screen, biochemical, isolated mouse mitochondria, absorbance; 1.4% of 360,000 active; inhibition, % at 10 µM; Ca2+ swelling absorbance, 30 min;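 active means inhibition of 50% or more, scaled per plate between neutral and stimulator controls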;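 further: 0% = DMSO wells given calcium and 100% = 1 mM EGTA wells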
SKN-1 inh: suppressors of acrylamide-induced Pgst-4::GFP reporter in worms, primary screen, SKN-1 inhibitor project, whole organism, uHTS, GFP/RFP fluorescence ratio, strain VP596 | C. elegans VP596 Pgst-4::GFP/RFP ratio, 24 h | inhibition, % at 21.8 µM | 0.49% of 360,000 active;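 active means interference check ratio from 0.5 to 1.5 plus GFP to RFP signal ratio inhibition reaching or exceeding a fixed threshold, cut at about 30% in these data, passing the limit was not always enough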
ATG4B inh: ATG4B protease inhibitors, primary screen, biochemical, fluorescence, uHTS. ATG4B cleavage of LC3-PLA2, NBD-HPC fluorescence, 1 h. inhibition, % at 8.33 µM. 0.51% of 340,000 active. AID 504462, 2011; in the data active means inhibition above about 40%
Target sequence (Q9Y4P1 whole entry, looked up): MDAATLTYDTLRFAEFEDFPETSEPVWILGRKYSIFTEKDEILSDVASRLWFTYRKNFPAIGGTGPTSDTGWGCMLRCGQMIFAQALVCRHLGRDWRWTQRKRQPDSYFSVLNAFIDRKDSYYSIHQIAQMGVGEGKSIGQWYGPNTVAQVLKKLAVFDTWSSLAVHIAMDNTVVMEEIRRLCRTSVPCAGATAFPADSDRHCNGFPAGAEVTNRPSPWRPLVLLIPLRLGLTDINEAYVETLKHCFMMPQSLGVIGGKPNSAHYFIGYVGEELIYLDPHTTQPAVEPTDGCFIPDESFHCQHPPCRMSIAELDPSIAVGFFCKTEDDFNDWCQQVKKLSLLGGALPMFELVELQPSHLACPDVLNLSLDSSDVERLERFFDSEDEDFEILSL
ATG4B conf: ATG4B protease inhibitors, retest, confirmation, biochemical, fluorescence, single concentration; inhibition, % at 8.33 µM; AID 504757, 2011; ATG4B protease fluorescent substrate cleavage assay; 92% of 320 active; shares compounds with ATG4B inh; in the data active means inhibition above about 39%
PLA2 counter: PLA2 enzyme inhibition, counter-screen for ATG4B inhibitor project, biochemical, single concentration, uHTS hits; shares compounds with ATG4B inh; purified PLA2, NBD-C6-HPC fluorescence, 45 min; inhibition, % at 8.33 µM; 66% of 1,600 active; AID 588402, 2011; in the data active means inhibition above about 50%
Target sequence (P04054 whole entry, looked up): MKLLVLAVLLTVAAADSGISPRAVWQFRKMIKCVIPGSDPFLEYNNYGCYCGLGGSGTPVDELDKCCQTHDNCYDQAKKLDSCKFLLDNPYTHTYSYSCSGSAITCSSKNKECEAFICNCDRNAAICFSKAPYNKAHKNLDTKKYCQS
Starred values were filed as active, the others as inactive. Only some compounds are listed: those with a hit (about 2.3% of all), similar ones and a draw of the others.

Results for Cc1ccc(NC(=O)CN(C)C(=O)Cc2c(Cl)cccc2Cl)cc1 ?
MT1-MMP act inh: -8; MPTP block: 2; SKN-1 inh: 5; ATG4B inh: -6

How did O=C1c2ccccc2C(=O)N1c1ncc(Cc2ccc(Cl)cc2)s1 do in these assays?
MT1-MMP act inh: 4; MPTP block: 1; SKN-1 inh: -11; ATG4B inh: 80*; PLA2 counter: 64*

What do the screens show for `COc1ccc(/C=C/C(=O)Nc2ccccc2C(=O)O)cc1`?
MT1-MMP act inh: 3; MPTP block: 1; SKN-1 inh: 5; ATG4B inh: -1

How did CC(C)(C)c1ccccc1N=Cc1ccc2ccccc2n1 do in these assays?
MT1-MMP act inh: -1; MPTP block: 9; SKN-1 inh: 3; ATG4B inh: 54*; ATG4B conf: 74*; PLA2 counter: 35

Results for Cc1nc(N2CCN(C(=O)c3ccco3)CC2)c2c3c(sc2n1)CCC3 ?
MT1-MMP act inh: -2; MPTP block: -4; SKN-1 inh: 17; ATG4B inh: 67*; PLA2 counter: 71*

What do the screens show for `COc1cc(NC(=O)C(C)(C)C)c(C(=O)OCC(=O)Nc2cc(C)on2)cc1OC`?
MT1-MMP act inh: -5; MPTP block: 0; SKN-1 inh: -9

Results for COc1cc2c(c(OC)c1OC)C(c1ccc(C)cc1)CC(=O)O2 (stereo not drawn) ?
MT1-MMP act inh: 6; MPTP block: 0; SKN-1 inh: -3; ATG4B inh: 3

Results for COc1ccc(NS(=O)(=O)c2ccc3c(c2)[C@H]2C=CC[C@H]2[C@@H](c2ccc(C(=O)O)cc2)N3)cc1 ?
MT1-MMP act inh: -2; MPTP block: 6; SKN-1 inh: 16; ATG4B inh: 78*; ATG4B conf: 31; PLA2 counter: 48

How did CC1CC(C)CN(C(=O)c2ccc3ccccc3c2)C1 (stereo not drawn) do in these assays?
MT1-MMP act inh: 4; MPTP block: 0; SKN-1 inh: -11; ATG4B inh: 54*; PLA2 counter: 50*

What do the screens show for `Cc1ccc(OCc2cc(C(=O)N3CC4C[C@@H]5CC3C[C@H](C4)C5)no2)cc1C`?
MT1-MMP act inh: 2; MPTP block: 3; SKN-1 inh: 1; ATG4B inh: -3

How did CCOc1ccccc1NC(=O)c1cc(C(=O)c2cc(Br)ccc2O)coc1=N do in these assays?
MT1-MMP act inh: 0; MPTP block: 44; SKN-1 inh: -2; ATG4B inh: 56*; PLA2 counter: 57*

Results for S=C(NCc1ccccc1)NC1CCSc2ccccc21 (stereo not drawn) ?
MT1-MMP act inh: -1; MPTP block: 16; SKN-1 inh: -4; ATG4B inh: 64*; PLA2 counter: 69*

How did COC(=O)c1ccc(N2CCN(CC(=O)c3ccc(-c4ccccc4)cc3)CC2)c([N+](=O)[O-])c1 do in these assays?
MT1-MMP act inh: -6; MPTP block: 7; SKN-1 inh: 10; ATG4B inh: -9

Results for O=C(NNC(=O)c1nn(-c2ccc(F)cc2)ccc1=O)c1ccccc1Cl ?
MT1-MMP act inh: 1; MPTP block: 0; SKN-1 inh: 9; ATG4B inh: 42*; PLA2 counter: -21

Results for CCOC(=O)CSc1nc2ccccc2c(=O)n1CC(C)C ?
MT1-MMP act inh: 0; MPTP block: -1; SKN-1 inh: -2; ATG4B inh: 57*; PLA2 counter: 56*

What do the screens show for `COc1ccc(S(=O)(=O)N2CCOCC2)cc1NC(=O)c1ccc(S(=O)(=O)N2CCCCC2)cc1`?
MT1-MMP act inh: 2; MPTP block: 0; SKN-1 inh: 10; ATG4B inh: -59

How did COCCCN(C(=O)CSc1nc2ccccc2c(=O)n1C)c1c(N)n(Cc2ccccc2)c(=O)[nH]c1=O do in these assays?
MT1-MMP act inh: 0; MPTP block: -1; SKN-1 inh: -1; ATG4B inh: -11

Results for COC1=C(Br)C(=O)c2ncccc2C1=O ?
MT1-MMP act inh: 3; MPTP block: 3; SKN-1 inh: 12; ATG4B inh: 69*; ATG4B conf: 32; PLA2 counter: -13

How did CCn1cc(C(=O)OCC(=O)Nc2ccccc2OC(F)F)c(=O)c2ccc(C)nc21 do in these assays?
MT1-MMP act inh: 4; MPTP block: 0; SKN-1 inh: -6; ATG4B inh: -2

How did O=C(Cc1cn(Cc2cccc(Cl)c2)c2ccccc12)N1CCCCCC1 do in these assays?
MT1-MMP act inh: -7; MPTP block: -20; SKN-1 inh: 5; ATG4B inh: 50*; PLA2 counter: 47

Results for Cc1cc(C)cc(NC(=O)c2nnn(Cc3cc(C)ccc3C)c2N)c1 ?
MT1-MMP act inh: -6; MPTP block: 1; SKN-1 inh: 8; ATG4B inh: 57*; PLA2 counter: 78*

How did O=c1c2ccccc2c(-c2ccc(O)cc2)nn1-c1cccc(C(F)(F)F)c1 do in these assays?
MT1-MMP act inh: -7; MPTP block: 23; SKN-1 inh: 5; ATG4B inh: 60*; PLA2 counter: 72*

What do the screens show for `CCOC(=O)c1ccc(/C=C2/C=C(c3ccccc3)N(c3ccc(Cl)c(C(=O)O)c3)C2=O)cc1`?
MT1-MMP act inh: -9; MPTP block: 8; SKN-1 inh: -1; ATG4B inh: 56*; ATG4B conf: 77*; PLA2 counter: 41

What do the screens show for `CCc1ccccc1OCC(=O)Nc1cc(S(=O)(=O)N(CC)CC)ccc1N1CCOCC1`?
MT1-MMP act inh: -6; MPTP block: -2; SKN-1 inh: 19; ATG4B inh: 54*; PLA2 counter: 92*

What do the screens show for `COc1ccc(N2C(=O)c3ccccc3NC23CCC(C)CC3)cc1` (stereo not drawn)?
MT1-MMP act inh: 3; MPTP block: 0; SKN-1 inh: 7; ATG4B inh: 45*; ATG4B conf: 61*; PLA2 counter: 40

What do the screens show for `CC1CC(C)CN(C(=O)c2ccc(C(=O)c3ccccc3)cc2)C1` (stereo not drawn)?
MT1-MMP act inh: 1; MPTP block: 2; SKN-1 inh: 21; ATG4B inh: 42*; ATG4B conf: 66*; PLA2 counter: 44

How did O=C(c1ccccc1)c1cnc(Nc2ccccc2Cl)s1 do in these assays?
MT1-MMP act inh: -3; MPTP block: 2; SKN-1 inh: 8; ATG4B inh: 44*; ATG4B conf: 65*; PLA2 counter: 46

Screens (PubChem)
